Assay outcomes: PubChem BioAssay, several laboratories
Lmaj promast: inhibitors of Leishmania major promastigote growth | Leishmania major promastigotes, resazurin fluorescence viability | inhibition, % at 10 µM | 200,000 compounds, 9% hits | AID 1063;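 note: promastigotes grown with compound for 44 hours at 28 °C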
G6PDH counter: inhibits Leuconostoc G6PDH, flagging false hits in G6PDH-based assays; Purified L. mesenteroides G6PDH, diaphorase/resazurin coupled fluorescence, 45 min; inhibition, % at 5 µM; 200,000 compounds, 0.12% hits; AID 1020
PfG6PD inh: PfG6PD (Plasmodium falciparum) enzyme inhibition | 350,000 compounds, 0.78% hits | PfGluPho enzyme, NADPH resazurin-diaphorase fluorescence | inhibition, % at 20 µM;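 active = inhibition reaching at least a set limit at 20 µM in the primary screen, cut at about 59% in these data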
Diaph inh CS: diaphorase inhibition or chemical oxidation counter-screen; diaphorase resazurin-to-resorufin fluorescence, NADH, 16 min; bacterial (C. kluyveri) enzyme, not human; inhibition, % at 20 µM; 190,000 compounds, 0.69% hits;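 active = primary screen inhibition at 20 µM above a set limit, cut at about 50% in these data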
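System: Diaphorase enzyme from Clostridium kluyveri | Amount: Enzyme working solution with 0.14 U/mL diaphorase | Benchmarks: No-NADH positive control and DMSO neutral control | Signal: Fluorescence of resorufin formed from resazurin, Ex 544/Em 590 nm | Schedule: 16-min room-temperature incubation before reading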
Redox H2O2 prof: compounds producing H2O2 with reducing agent – biochemical, NIH compound library profiling, artefact control for MLSCN library redox annotation, primary screen; activation, % at 10 µM; DTT-dependent redox cycling H2O2, phenol red/HRP absorbance; 100% = 100 µM peroxide control, 0% = buffer; 200,000 compounds, 0.03% hits;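 active = activation of at least 50% relative to the plate's high and low controls in the primary single-dose screen; inactive = activation below 50%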;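 note: compound incubated with DTT at 0.8 mM final as the reducing agent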
Diaphorase act: diaphorase activation or chemical reduction counter-screen; Diaphorase/resazurin coupled assay, resorufin fluorescence, 16 min; hits give high values; 1 = vehicle wells, 0 = NADH-free wells; activation factor at 20 µM; 190,000 compounds, 0.005% hits;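 active = diaphorase activity raised at least twofold by the compound at 20 µM; inactive = activation factor below 2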
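Assay system: Purified diaphorase enzyme from Clostridium kluyveri | Amount: Enzyme 0.07 U/mL final | Dosing: Compound 20 µM once, DMSO 1% | Timing: 16 min reaction at room temperature | Detection: Fluorescence, excitation 544 nm and emission 590 nm | Evaluation: Higher resorufin formation from activation or reduction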
Numbers stand for hits; i = inactive; nt = not tested or not shown. The sample as a whole holds a higher share of hits than the screen did. Cut-off read from the data, not from the text of the source, unless noted: active = inhibition above about 50%; inactive = the rest.

SMILES	Lmaj promast	G6PDH counter	PfG6PD inh	Diaph inh CS	Redox H2O2 prof	Diaphorase act
O=C(CNC(=O)c1cccs1)c1ccc([N+](=O)[O-])cc1	i	i	i	i	i	i
Cc1ccc(C(O)(C(=O)NN(C(=O)c2ccccc2)c2ccccc2)c2ccc(C)cc2)cc1	i	i	i	i	i	i
CCN1CCN(CCOc2ccccc2-c2ccccc2)CC1	91.3	i	i	i	i	i
COc1cc(Br)cc(/C=N/NC(=O)Cc2ccccc2)c1O	nt	nt	i	nt	nt	nt
Cc1nc2ccccc2nc1OCC(=O)NCC(F)(F)F	58.3	i	i	i	i	i
CC(=O)c1cccc(NC(=O)NC2CC(=O)N(c3ccc4c(c3)OCCO4)C2)c1 (centres undefined)	nt	nt	i	nt	nt	nt
COc1ccc(C(C[N+](=O)[O-])c2c(C)[nH]n(-c3ccccc3)c2=O)cc1 (centres undefined)	nt	nt	i	nt	nt	nt
COc1cccc(/C=C(\C)C(=O)c2c(C)cc(C)[nH]c2=O)c1OC	nt	nt	i	nt	nt	nt
C[C@@H]1c2ccccc2N2C[C@H](Cc3ccc(C(=O)c4ccccc4)cc3)C[C@@H]12	nt	nt	i	nt	nt	nt
OCCCN=c1cc(-c2ccccc2)oc2ccc(Cl)cc12	100.3	i	i	i	i	i
CCOCCCNC(=O)c1oc2ccc3c(c2c1C)C(O)CC(C)(C)O3 (centres undefined)	nt	nt	i	nt	nt	nt
COc1ccc(C2=NOC3(CC(=O)N(c4ccc5ccccc5c4)C3=O)C2)c(OC)c1 (centres undefined)	i	i	i	i	i	i
CCn1c(SCc2nc3ccccc3s2)nnc1-c1ccccc1	65	i	i	i	i	i
CCCn1c(N2CCN(CC(=O)Nc3ccc4c(c3)OCCO4)CC2)nc2ccccc21	79	i	i	i	i	i
COc1ccc(/C(O)=C2/C(=O)C(=O)N(c3ccccn3)C2c2ccc(OC)c(OC)c2)cc1 (centres undefined)	nt	nt	i	nt	nt	nt
COc1coc(C(O)CN)cc1=O (centres undefined)	i	i	i	i	i	i
OCC1(Cc2ccc(Cl)cc2)CCN(Cc2ccc3nsnc3c2)CC1	88	i	i	i	i	i
CC(C)(C)N1C(=O)c2ccccc2NC(=O)N1Cc1ccc(Br)cc1	99	i	i	i	i	i
CCOC(=O)C(=O)C1=CN(Cc2ccccc2)C=C(C#N)C1	nt	nt	i	nt	nt	nt
CCOC(=O)c1c(NC(=O)CN(C)C)sc(C(=O)N(CC)CC)c1C	i	i	i	i	i	i
Clc1ncccc1-c1nc2ccccc2n1Cc1ccccc1	94.5	i	i	i	i	i
CS(=O)(=O)c1cc(C(=O)O)cc(NCc2ccccc2)c1Oc1ccccc1	nt	nt	i	nt	nt	nt
COC(=O)c1ccc(NC(=O)NC2CCCCC2)cc1	52.2	i	i	i	i	i
O=C1c2ccccc2NC(c2ccc(O)cc2)N1/N=C/c1ccc(O)cc1 (centres undefined)	67.4	i	i	i	i	i
Cc1c(C(=O)OC(C)CCN(C)C)oc2ccccc12 (centres undefined)	85	i	i	i	i	i
SMILES	Lmaj promast	G6PDH counter	PfG6PD inh	Diaph inh CS	Redox H2O2 prof	Diaphorase act
N=c1n(CCN2CCCC2)c2ccccc2n1CC(O)c1ccc(Cl)c(Cl)c1 (centres undefined)	100	i	i	i	i	i
Cc1cc(C)c2c(n1)sc1c(N3CCN(C)CC3)ncnc12	nt	nt	i	nt	nt	nt
Cc1ccc2[nH]c(=O)c3cc(C(=O)N(C)Cc4ccco4)sc3c2c1	56	i	i	i	i	i
COc1ccc(C2N(c3ccc(Cl)cc3)N=C(C(C)=O)N(C)N2C(C)=O)cc1 (centres undefined)	58	i	i	i	i	i
CC(=O)/C(=C/c1ccccc1)C(=O)Nc1ccccc1C	96	i	i	i	i	i
COc1ccc(C2/C=C\CN(C(=O)Oc3ccc(C(F)(F)F)cc3)CC(=O)N2Cc2ccc(F)cc2)cc1 (centres undefined)	nt	nt	i	nt	nt	nt
C/C(=N/NC(=O)CNC(=O)c1ccccc1F)c1ccc2c(c1)CCCC2	i	i	i	i	i	i
Cc1ccc(-c2n[nH]c(=S)n2/N=C/C=C\c2ccccc2[N+](=O)[O-])cc1	i	i	i	66.2	i	i
OCCCN1CCN(CCOc2ccccc2-c2ccccc2)CC1	i	i	i	i	i	i
CC(=C/c1ccccc1)/C=N/Nc1nc(N2CCOCC2)nc(N2CCOCC2)n1	63	i	i	i	i	i
CCN(CCCNC(=O)CN(C)S(=O)(=O)c1cccc2nsnc12)c1cccc(C)c1	i	i	i	i	i	i
CCOC(=O)c1cc2c(ccn2-c2ccc(F)cc2)n1CC(=O)N1CCN(C(=O)c2ccco2)CC1	i	i	i	i	i	i
Cc1ccc(Nc2ncc(C(=O)NCCCN3CCN(C)CC3)c3ccccc23)cc1Cl	84.1	i	i	i	i	i
O=C(NCCO)c1ccc(Cl)c(Cl)c1	i	i	i	i	i	i
CCCCCC(=O)N/N=C/c1ccco1	78	i	i	i	i	i
COc1ccc(C)cc1-n1nnnc1SCC(=O)Nc1cccnc1Cl	92	i	i	i	i	i
CC1CC(C)CN(C(=S)Nc2ccc(SC(F)F)cc2)C1 (centres undefined)	73	i	i	i	i	i
O=C(Cc1c(F)cccc1Cl)Nc1nccs1	nt	nt	i	nt	nt	nt
Cc1ccc(NC(=O)c2ccc(COc3ccc4c(c3)CCC4)cc2)c(C)c1	i	i	i	i	i	i
Cc1cc(=O)[nH]c(SCC(=O)Nc2c(C)n(C)n(-c3ccccc3)c2=O)c1C#N	nt	nt	i	nt	nt	nt
O=C(COC(=O)Cc1cccc(C(F)(F)F)c1)Nc1ccc2c(c1)OCCO2	65	i	i	i	i	i
CCc1ccccc1NC(=S)NC1CC2CCC(C1)N2Cc1ccc(F)cc1 (centres undefined)	95	i	i	i	i	i
CC(C)c1ccc(-c2cc(C(=O)N3N=C(C(F)F)CC3(O)C(F)F)c3ccccc3n2)cc1 (centres undefined)	93	i	i	i	i	i
CC(C)(C)c1ccc(S(=O)(=O)N(CCCN2CCOCC2)Cc2cccs2)cc1	95	i	i	i	i	i
O=c1oc2c(-c3cccc(F)c3)cc(O)cc2s1	i	i	i	i	i	i
